# Test system: HS-5 cells
# Test: 3D cell spheroid formation from a 2D cell sheet
# Assay type: cell-based
# Details: co-incubation with pD1-B 200 μM, biotin e.g. 500 μM, 24 h
# Outline: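 HS-5 fibroblast monolayers were kept in culture medium with the test compound at 200 μM for 24 h, with medium alone as control. In the competition arm, free biotin at 500 μM was co-incubated with the test compound. Cell clustering and spheroid formation were recorded by optical imaging.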
structure (smiles),measurement,value
O=C(O)CCCC[C@@H]1SC[C@@H]2NC(=O)N[C@@H]21 [biotin],effect of competing biotin on pD1-B-induced cell spheroid formation,blocks the formation of cell spheroids in a concentration dependent manner

# Reference: paper PMC6542364 (Journal of the American Chemical Society, 2019)
